# Shown are actives, neighbours in structure and some others; about 1.7% of the full set was active somewhere.
# CAL PDZ FP-1 – untagged CAL PDZ binding inhibitors, primary screen, biochemical, fluorescence polarization, HTS | inhibition, % at 24.9 µM | purified CAL PDZ, TMR-peptide fluorescence polarization, 1 h | Golgi-associated PDZ and coiled-coil motif-containing protein (Homo sapiens), Q9HD26 | 0.92% of 300,000 active | AID 602252, 2012;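 active means mean inhibition of at least 30% with at least half of replicates also reaching 30%; inconclusive means no clear call, values can overlap the other calls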;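 further: 0% = DMSO neutral control and 100% = excess unlabeled competitor peptide PRC23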
# CAL PDZ FP-2 – CAL PDZ peptide-binding inhibitors, primary screen, biochemical, fluorescence polarization, Cer-tagged CAL PDZ, HTS; 0.02% of 330,000 active; inhibition, % at 20 µM; purified CAL PDZ, TMR-peptide fluorescence polarization, 1 h;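 active means highest replicate inhibition of at least 40%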;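 further: plate controls were DMSO neutral control wells for no effect and unlabeled competitor peptide control wells for full effect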
#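 Material: tagged CAL PDZ domain; buffer or medium: 25 mM sodium phosphate pH 7.4, 150 mM NaCl, TCEP, IgG, Thesit; compound dosing: single point, 20 µM; schedule: 1 h incubation at room temperature before polarization reading; measured by: FP readout, S and P plane fluorescence; read-out basis: percent inhibition from loss of millipolarization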
# Rce1 inh – yeast Rce1p protease inhibitors, primary screen, biochemical, fluorescence, cell-free homogeneous. CAAX prenyl protease 2 (Saccharomyces cerevisiae (strain ATCC 204508 / S288c)), Q03530. yeast membranes, quenched prenylated peptide cleavage fluorescence. calls only. 0.27% of 290,000 active. AID 2563, 2010;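 active means fall in fluorescence gain of 50% or more versus controls, with final raw signal at or below 3038400; inconclusive means same 50% fall but final raw signal above 3038400; inactive means fall in fluorescence gain under 50%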;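 further: plate controls were neutral control wells for no effect and wells lacking membranes for full effect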
# Target sequence (Q03530 whole entry, looked up): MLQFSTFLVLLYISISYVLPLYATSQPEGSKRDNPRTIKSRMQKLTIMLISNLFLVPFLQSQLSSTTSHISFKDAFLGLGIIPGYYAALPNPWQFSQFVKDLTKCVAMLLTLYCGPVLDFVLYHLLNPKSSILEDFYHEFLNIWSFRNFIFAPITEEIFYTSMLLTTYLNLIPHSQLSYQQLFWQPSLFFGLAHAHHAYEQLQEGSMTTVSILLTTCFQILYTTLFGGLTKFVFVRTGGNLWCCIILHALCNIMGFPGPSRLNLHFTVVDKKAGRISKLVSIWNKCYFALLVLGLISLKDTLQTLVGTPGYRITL
# AI-2 QS modul – Vibrio harveyi AI-2 quorum sensing modulators, primary screen, JMH597 strain, luminescence/OD600 ratio; Vibrio harveyi JMH597 AI-2 luminescence/OD600 ratio, 9 h; active compounds read low; strain lacks LuxN and CqsS sensors; 0 = neutral-control median; 0.4% of 300,000 active; activity change, % at 7.5 µM; in the data active means activity change below about -75%, passing the limit was not always enough; inconclusive means no clear call, values can overlap the other calls;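 further: luminescence divided by OD600 gain over 9 h not by final OD600 alone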
# ARNT TACC3 PPI – disruptors of ARNT/TACC3 protein interaction, primary screen, biochemical, AlphaScreen, single concentration; Transforming acidic coiled-coil-containing protein 3 (Homo sapiens), Q9Y6A5; AlphaScreen His-ARNT PAS-B/GST-TACC3 binding, luminescence; TACC3 fragment carries E629A point mutation; inhibition, % at 9.99 µM; 0.66% of 390,000 active; AID 623870, 2012;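 active means mean inhibition of replicates at least 50% and at least half of replicates each reaching 50%; inconclusive means half or more replicates reach 50% but mean below 50%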;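 further: 0% = complete ARNT plus TACC3 wells and 100% = ARNT alone without TACC3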
# JMH597 growth – Vibrio harveyi growth inhibition, confirmation, counter-screen for AI-2 quorum sensing project, JMH597 strain, OD600 absorbance. 9 h; lacks LuxN and CqsS sensors. growth inhibition, % at 7.5 µM. 1% of 750 active. shares compounds with AI-2 QS modul. AID 2726, 2010;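 active means every replicate shows growth inhibition above 50%; inconclusive means at least half, but not all, replicates pass that cutoff; inactive means fewer than half of replicates pass it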
# BB721 const-QS lum – luminescence inhibition in constitutive-on V. harveyi, confirmation, counter-screen for LuxS inhibitor project, strain BB721, luminescence readout; shares compounds with AI-2 QS modul; Vibrio harveyi BB721 luminescence, 9 h; inhibition, % at 7.5 µM; 95% of 750 active; AID 2727, 2010;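 active means inhibition above about 80% in every replicate, not just on average, limit read from the data; inconclusive means at least half of replicates past the limit, but not all; inactive means fewer than half of replicates past the limit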
# BB721 growth – growth inhibition of V. harveyi BB721, confirmation, cytotoxicity control for AI-2 quorum sensing inhibitors, strain BB721, absorbance OD600 | growth inhibition, % at 7.5 µM | Vibrio harveyi BB721 growth, 9 h | AID 2728, 2010 | shares compounds with AI-2 QS modul | 3% of 750 active;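 active means every replicate shows growth inhibition above 50%; inconclusive means at least half but not all replicates above 50% inhibition; inactive means under half of replicates above 50% inhibition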
# AI-2 QS JMH597 – Vibrio harveyi AI-2 signaling luminescence modulation – JMH597 strain, confirmation; shares compounds with AI-2 QS modul; Vibrio harveyi JMH597 AI-2 quorum sensing luminescence, 9 h; luxN and CqsS knockout, AI-2 only; inhibition, % at 7.5 µM; 97% of 750 active;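 active means every replicate shows more than 75% inhibition of signal versus neutral control wells; inconclusive means half to three quarters of replicates exceed 75% inhibition; inactive means fewer than half of replicates exceed 75% inhibition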
# An asterisk follows results filed as active; i = inactive; u = inconclusive; x = no result given.
SMILES,CAL PDZ FP-1,CAL PDZ FP-2,Rce1 inh,AI-2 QS modul,ARNT TACC3 PPI,JMH597 growth,BB721 const-QS lum,BB721 growth,AI-2 QS JMH597
CC(C)=CC(=O)OCC(=O)Nc1cccc([N+](=O)[O-])c1,-4.6,0.4,i,-89.4*,-3.7,11.4,94.8*,4.1,97.0*
Cc1ccc(OCCC(=O)Nc2ccc(F)c(F)c2)cc1,-0.1,-0.9,i,-86.3*,-3.2,15.4,94.1*,11.3,94.1*
COc1ccc(N2C(=O)CC(c3ccc(OC(C)C)cc3)C2=O)cc1 (centres undefined),x,0.2,i,26.1,1.2,x,x,x,x
CC(C)CCSc1nc2c(c(=O)[nH]c(=O)n2C)n1CCc1ccccc1,-2.4,-0.5,i,22.6,-6.5,x,x,x,x
Cc1cc(C)cc(NC(=O)COC(=O)c2n[nH]c3ccccc23)c1,-2.5,-1.0,i,-88.7*,-2.8,-7.7,95.8*,-22.8,96.4*
O=C(COc1ccccc1F)Nc1ccc(S(=O)(=O)NCc2ccco2)cc1,0.2,-2.0,i,-92.2*,-3.3,28.6,99.1*,-11.7,99.3*
O=C(c1cc(-c2ccc(O)cc2)on1)N1CCCCCC1,-6.1,-5.4,i,-78.3*,x,3.4,93.1*,-5.2,96.3*
CN(C)S(=O)(=O)c1ccc(C(=O)OC2CCOC2=O)cc1 (centres undefined),-2.7,-1.7,i,3.3,-6.2,x,x,x,x
Cc1cccc(OCCC(=O)Nc2ccc(F)c(Cl)c2)c1,0.4,-0.3,i,-86.0*,-16.0,23.2,94.4*,32.1,95.0*
CCN(CC)C(=S)Oc1c(Cl)cccc1Cl,-5.0,-0.9,i,16.0,2.4,x,x,x,x
O=C(NCCC1=CCCCC1)C1CCC(CNS(=O)(=O)c2ccccc2)CC1 (centres undefined),-3.5,-0.4,i,21.8,-2.2,x,x,x,x
CC(=O)c1cccc(NC(=O)COC(=O)c2n[nH]c3ccccc23)c1,-0.5,0.2,i,-80.5*,-4.7,11.2,94.7*,-2.7,96.6*
Cc1sc2ncnc(OCC(=O)c3ccc(S(=O)(=O)N4CCCC4)cc3)c2c1C,0.2,13.0,x,-90.1*,-5.8,u,97.8*,68.9*,98.9*
O=C(COc1ncnc2ccccc12)Nc1ccc(Cl)c([N+](=O)[O-])c1,-5.7,-4.0,i,-96.8*,0.5,-20.7,99.7*,-10.2,99.8*
O=C(O)CNC(=O)c1ccc(NS(=O)(=O)c2ccc3ccccc3c2)cc1,-1.6,-1.2,i,6.1,-25.6,x,x,x,x
COc1ccccc1-n1c(SCC(=O)O)nc2c(sc(=S)n2-c2ccc(Cl)c(C)c2)c1=O,-2.1,-4.1,i,20.4,-8.2,x,x,x,x
O=C(COc1ccccc1)Nc1ccc(S(=O)(=O)NCc2ccco2)cc1,-2.4,0.2,i,-96.8*,-9.6,13.2,99.7*,-56.7,99.8*
CC(C)CC(=O)/C=C/n1c(=S)oc2ccccc21,-5.6,0.4,i,-86.2*,x,28.6,92.5*,30.7,93.1*
COc1ccc(OC)c(NC(=O)CNC(=O)Cn2ccc3ccccc3c2=O)c1,-4.1,-0.5,i,20.1,-6.5,x,x,x,x

# Bioassay records: PubChem BioAssay, Broad Institute
